Measurements: publication PMC4570851 (Bioorganic & medicinal chemistry letters, 2012)
Where no end group is shown, it is not given here. [ ]: non-standard residue; d: D form.

Biological target: T1, sPLA2-IIA-integrin αvβ3 interaction (Homo sapiens, UniProt P14555)
T1 sequence (P14555 21-144): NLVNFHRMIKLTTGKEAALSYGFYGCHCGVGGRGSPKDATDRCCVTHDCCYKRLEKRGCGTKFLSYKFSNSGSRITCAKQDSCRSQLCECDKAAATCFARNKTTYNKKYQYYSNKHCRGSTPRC
Assay: cell adhesion inhibition assay: αvβ3-K562 cells on immobilized sPLA2-IIA
Assay type: cell-based
Settings: for inhibition of the sPLA2-IIA-integrin interaction (in words): αvβ3-K562 cell adhesion to immobilized sPLA2-IIA; for Max. Inhibition / IC50: αvβ3-K562 cells, immobilized sPLA2-IIA, means ± S.E. (n=3); for Max. Inhibition: adhesion without inhibitors as 100%, adhesion to BSA only as 0%; for IC50: compounds 10 to 500 μM, 30 min, cells 1 h at 37 °C
Summary of the method: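 Wells coated with sPLA2-IIA and blocked with BSA, then preincubated 30 min with test compound (10 to 500 μM). K562 erythroleukemia cells transfected to overexpress integrin αvβ3 were added for 1 h at 37 °C. Bound cells were quantified by phosphatase assay. IC50 and maximum inhibition came from dose-response data, with no-inhibitor adhesion as 100% and BSA-only as 0%. n=3.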

Molecule | inhibition of the sPLA2-IIA-integrin interaction (in words) | Max. Inhibition | IC50
Gly-Arg*-Gly-Asp*-Asp*-Asp* [Cmpd21-6] | not inhibitory | N/A (N/A, “not active’ (<30% inhibition)) | 
Cc1nc(NC(=O)c2ccccc2)sc1-c1cc(C(=O)O)[nH]n1 [Cmpd8-1, R-OH] | not inhibitory | N/A (N/A, “not active’ (<30% inhibition)) | 
R-Gly-Arg*-Gly-Asp*-Asp*-Asp* (G[dR]G[dD][dD][dD]-NH2; not fully specified (N-terminus)) [Cmpd21] |  |  | 71 ± 18 µM
R-Gly-Arg*-Gly-Asp* (G[dR]G[dD]-NH2; not fully specified (N-terminus)) [Cmpd21-4] |  |  | 155 ± 3.8 µM
R-Ala-Trp-Asp*-Ile (AW[dD]I-NH2; not fully specified (N-terminus)) [Cmpd8] |  |  | 20 ± 1.3 µM
Cc1nc(NC(=O)c2ccccc2)sc1-c1cc(C(=O)N[C@@H](C)C(=O)O)[nH]n1 [Cmpd8-2, R-Ala] |  | N/A (N/A, “not active’ (<30% inhibition)) | 
Ala-Trp-Asp*-Ile [Cmpd8-5] | not inhibitory | N/A (N/A, “not active’ (<30% inhibition)) | 
Cc1nc(NC(=O)c2ccccc2)sc1-c1cc(C(=O)NCC(=O)O)[nH]n1 [Cmpd21-1, R-Gly] | active |  | 
